Measurements taken from ChEMBL document CHEMBL4706740, “Structure-Activity Study of Nitazoxanide Derivatives as Novel STAT3 Pathway Inhibitors” (ACS Med Chem Lett, 2021).
Activity calls are given as the source filed them. The calls are words filed in the database; no cut-off is given here.

Legend:
[1] = target: Signal transducer and activator of transcription 3 (Homo sapiens) (UniProt P40763); assay: Inhibition of STAT3 in human HeLa cells assessed as decrease in phosphorylation of STAT3 at Tyr705 upto 80 uM measured after 6 hrs by Western blot analysis; assay type: cell-based; conditions: dose microM <=80, time 6.0 hrs
Method in brief: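 Time course in HeLa cells given 80 μM compound, sampled from 15 min onward through multiple hours; parallel runs at 20 and 40 μM. Total cell lysates Western blotted for p-STAT3 (Tyr705), p-STAT3 (Ser727) and total STAT3.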

[2] = Cytotoxicity against human HEK-Blue IL-6 cells assessed as cell death at 80 uM; assay type: cell-based; conditions: hek-blue il-6, 80 µM
[3] = Cytotoxicity against human HEK-Blue IL-6 cells assessed as cell death at > 10 uM; assay type: cell-based
[4] = test system: HeLa; assay: Induction of apoptosis in human HeLa cells assessed as early apoptotic cells at 40 uM incubated for 24 hrs by Annexin V-FITC/PI staining based flow cytometry (reference value: 2.84%); assay type: functional
[5] = Apparent oral clearance in Sprague-Dawley rat at 25 mg/kg, IG; assay type: ADME, organism-based; conditions: in vivo, read-out: CL(app) (converted)
Method in brief: (§1)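 Rats, n = 3 per group, received a single dose either intragastrically (25 mg/kg) or intravenously (5 mg/kg). Plasma concentration–time curves were used to derive t1/2α, t1/2β, Vd/F, CL/F, AUC0–∞, Tmax and Cmax. Absolute oral bioavailability was calculated from the ig and iv data.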

[6] = test system: HeLa; assay: Induction of apoptosis in human HeLa cells assessed as viable cells at 10 uM incubated for 24 hrs by Annexin V-FITC/PI staining based flow cytometry (reference value: 92.45%); assay type: functional; conditions: read-out: Activity
[7] = target: Proto-oncogene tyrosine-protein kinase Src (Homo sapiens) (UniProt P12931); assay: Inhibition of Src phosphorylation at Tyr416 in human Hela cells upto 80 uM after 24 hrs by Western blot analysis; assay type: cell-based; conditions: dose microM <=80, time […]
[8] = test system: HeLa; assay: Induction of cell cycle arrest in human HeLa cells assessed as accumulation at G2/M phase at 10 uM measured after 24 hrs by flow cytometry analysis (reference value: 11.81%); assay type: functional
[9] = Tmax in Sprague-Dawley rat at 25 mg/kg, IG; assay type: ADME, organism-based; conditions: in vivo, po
[10] = test system: HeLa; assay: Induction of cell cycle arrest in human HeLa cells assessed as accumulation at G2/M phase at 40 uM measured after 24 hrs by flow cytometry analysis (reference value: 11.81%); assay type: functional
[11] = Selectivity index, ratio of inhibition of IL-6 induced STAT3 transcriptional activity to inhibition against HEK-Blue IL-6 cells assessed as reduction in cell viability at 10 uM
[12] = test system: HeLa; assay: Induction of apoptosis in human HeLa cells assessed as viable cells at 20 uM incubated for 24 hrs by Annexin V-FITC/PI staining based flow cytometry (reference value: 92.45%); assay type: functional; conditions: read-out: Activity
[13] = target: T1, Signal transducer and activator of transcription 5A (Homo sapiens) (UniProt P42229); assay: Inhibition of STAT5 (unknown origin)
T1 sequence (whole entry): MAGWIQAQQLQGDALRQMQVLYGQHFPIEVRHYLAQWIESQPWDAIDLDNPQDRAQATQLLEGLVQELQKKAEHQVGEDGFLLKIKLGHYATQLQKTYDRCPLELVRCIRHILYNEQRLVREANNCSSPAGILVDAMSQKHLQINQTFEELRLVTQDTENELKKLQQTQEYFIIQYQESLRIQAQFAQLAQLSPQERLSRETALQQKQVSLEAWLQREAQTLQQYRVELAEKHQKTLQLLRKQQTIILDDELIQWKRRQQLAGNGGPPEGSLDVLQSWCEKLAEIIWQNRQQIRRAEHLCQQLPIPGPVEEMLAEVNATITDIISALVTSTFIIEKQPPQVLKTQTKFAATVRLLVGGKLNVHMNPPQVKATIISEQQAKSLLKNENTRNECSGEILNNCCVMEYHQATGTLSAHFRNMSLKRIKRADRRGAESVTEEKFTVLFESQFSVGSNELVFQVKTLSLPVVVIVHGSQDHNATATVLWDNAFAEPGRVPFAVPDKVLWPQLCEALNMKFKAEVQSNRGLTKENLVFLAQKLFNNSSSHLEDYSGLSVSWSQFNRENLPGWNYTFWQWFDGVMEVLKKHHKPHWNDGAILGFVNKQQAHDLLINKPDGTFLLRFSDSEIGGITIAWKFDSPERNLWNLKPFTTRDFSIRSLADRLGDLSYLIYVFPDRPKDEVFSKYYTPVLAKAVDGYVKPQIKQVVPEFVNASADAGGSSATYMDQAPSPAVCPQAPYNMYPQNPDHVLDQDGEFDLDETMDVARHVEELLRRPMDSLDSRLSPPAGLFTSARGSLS

[14] = test system: HeLa; assay: Induction of cell cycle arrest in human HeLa cells assessed as accumulation at S phase at 20 uM measured after 24 hrs by flow cytometry analysis (reference value: 34.04%); assay type: functional
[15] = target: Signal transducer and activator of transcription 3 (Homo sapiens) (UniProt P40763); assay: Inhibition of STAT3 transcriptional activity in human HeLa cells assessed as downregulation of survivin expression upto 80 uM after 24 hrs by western blot analysis; assay type: cell-based; conditions: dose microM <=80, time […]
Method in brief: (§2)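 HeLa cells treated 24 h with a concentration series. Total cell lysates probed by Western blot with specific antibodies for the STAT3 target gene products cyclin D1, c-Myc and survivin.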

[16] = test system: HeLa; assay: Induction of apoptosis in human HeLa cells assessed as necrotic cells at 40 uM incubated for 24 hrs by Annexin V-FITC/PI staining based flow cytometry (reference value: 0.02%); assay type: functional
[17] = target: Signal transducer and activator of transcription 3 (Homo sapiens) (UniProt P40763); assay: Inhibition of STAT3 in human Hela cell lysate assessed as inhibition of protein and DNA interaction upto 200 uM incubated 30 mins by electrophoretic mobility shift assay; assay type: subcellular; conditions: dose microM <=200, time 30.0 min
[18] = test system: HeLa; assay: Induction of apoptosis in human HeLa cells assessed as necrotic cells at 10 uM incubated for 24 hrs by Annexin V-FITC/PI staining based flow cytometry (reference value: 0.02%); assay type: functional
[19] = test system: HeLa; assay: Induction of apoptosis in human HeLa cells assessed as necrotic cells at 20 uM incubated for 24 hrs by Annexin V-FITC/PI staining based flow cytometry (reference value: 0.02%); assay type: functional
[20] = Half life in Sprague-Dawley rat at 5 mg/kg, iv; assay type: ADME, organism-based; conditions: in vivo; method in brief: as §1
[21] = target: Signal transducer and activator of transcription 3 (Homo sapiens) (UniProt P40763); assay: Inhibition of STAT3 transcriptional activity in human HeLa cells assessed as downregulation of cyclin D1 expression upto 80 uM after 24 hrs by western blot analysis; assay type: cell-based; conditions: dose microM <=80, time […]; method in brief: as §2
[22] = Apparent volume of distribution in Sprague-Dawley rat at 5 mg/kg, iv; assay type: ADME, organism-based; conditions: in vivo; method in brief: as §1
[23] = test system: HeLa; assay: Induction of apoptosis in human HeLa cells assessed as early apoptotic cells at 10 uM incubated for 24 hrs by Annexin V-FITC/PI staining based flow cytometry (reference value: 2.84%); assay type: functional
[24] = Antiproliferative activity against human A375 cells assessed as cell growth inhibition measured after 48 hrs by MTT assay; assay type: functional, cell-based; conditions: A-375, 48 h
[25] = test system: HeLa; assay: Antiproliferative activity against human HeLa cells assessed as cell growth inhibition measured after 48 hrs by MTT assay; assay type: functional, cell-based
Method in brief: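 Growth was read by MTT assay, and IC50 was taken from the dose–response curve. Values are averages of three independent experiments.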

Signal transducer and activator of transcription 3 (Homo sapiens), sequence (P40763 whole entry): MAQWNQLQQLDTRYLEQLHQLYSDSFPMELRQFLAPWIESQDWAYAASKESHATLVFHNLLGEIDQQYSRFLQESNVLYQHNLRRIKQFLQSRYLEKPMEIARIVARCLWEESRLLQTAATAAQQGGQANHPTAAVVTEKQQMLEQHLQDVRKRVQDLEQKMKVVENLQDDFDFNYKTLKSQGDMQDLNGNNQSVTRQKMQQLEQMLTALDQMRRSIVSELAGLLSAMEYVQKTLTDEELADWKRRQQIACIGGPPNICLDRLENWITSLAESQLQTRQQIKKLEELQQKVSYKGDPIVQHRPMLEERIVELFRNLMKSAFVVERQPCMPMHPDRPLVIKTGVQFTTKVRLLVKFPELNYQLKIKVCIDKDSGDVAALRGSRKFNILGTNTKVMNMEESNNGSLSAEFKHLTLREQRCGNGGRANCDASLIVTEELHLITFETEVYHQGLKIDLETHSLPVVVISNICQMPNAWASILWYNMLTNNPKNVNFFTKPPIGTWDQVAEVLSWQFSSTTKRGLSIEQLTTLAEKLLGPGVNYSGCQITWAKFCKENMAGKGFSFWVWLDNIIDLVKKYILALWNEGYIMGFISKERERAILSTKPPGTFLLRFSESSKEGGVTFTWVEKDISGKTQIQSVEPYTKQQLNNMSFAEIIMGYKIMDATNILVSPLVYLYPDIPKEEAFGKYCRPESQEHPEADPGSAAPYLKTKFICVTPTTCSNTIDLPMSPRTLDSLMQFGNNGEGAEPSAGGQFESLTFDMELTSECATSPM
Proto-oncogene tyrosine-protein kinase Src (Homo sapiens), sequence (P12931 2-536 limits assumed): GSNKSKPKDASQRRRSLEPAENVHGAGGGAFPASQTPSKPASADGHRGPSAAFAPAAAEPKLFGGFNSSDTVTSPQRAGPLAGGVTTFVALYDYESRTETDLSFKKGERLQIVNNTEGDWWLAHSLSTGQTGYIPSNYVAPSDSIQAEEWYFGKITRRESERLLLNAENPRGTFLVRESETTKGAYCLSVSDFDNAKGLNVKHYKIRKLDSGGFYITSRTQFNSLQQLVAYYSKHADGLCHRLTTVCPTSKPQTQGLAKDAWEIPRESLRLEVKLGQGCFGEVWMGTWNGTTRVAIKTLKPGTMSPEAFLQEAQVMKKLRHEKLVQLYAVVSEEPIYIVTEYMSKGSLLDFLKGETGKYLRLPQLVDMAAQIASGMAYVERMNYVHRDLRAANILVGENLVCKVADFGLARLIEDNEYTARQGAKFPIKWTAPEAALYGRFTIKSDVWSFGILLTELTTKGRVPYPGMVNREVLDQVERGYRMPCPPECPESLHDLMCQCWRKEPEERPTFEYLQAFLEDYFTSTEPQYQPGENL

CC(=O)Oc1ccccc1C(=O)Nc1ncc([N+](=O)[O-])s1 [NITAZOXANIDE]
inhibition [1]: inactive | Activity [2]: Non-Toxic | Activity [3]: Non-Toxic | Activity [4]: 7.48% | CL/F [5]: 105 mL/min/kg | viability at 10 µM [6]: 92.3% | inhibition [7]: inactive | Activity [8]: 9.59% | Tmax [9]: 2 h | Activity [10]: 6.6% | Selectivity Index [11]: 2.8 | viability at 20 µM [12]: 84.1% | inhibition [13]: inactive | Activity [14]: 21.84% | inhibition [15]: Dose-dependent effect | Activity [16]: 0.06% | inhibition [17]: inactive | Activity [18]: 0.02% | Activity [19]: 0.04% | half-life [20]: 3 min | inhibition [21]: Dose-dependent effect | Vd/F [22]: 0.08 L/kg | Activity [23]: 2.34% | IC50 [24]: 31.8 µM | IC50 [25]: 35 µM
